Source: ChEMBL document CHEMBL4049407, “Positional Scanning Identifies the Molecular Determinants of a High Affinity Multi-Leucine Inhibitor for Furin and PACE4” (J Med Chem, 2017)
Activity calls are given as the source filed them. No rule for the calls is given here. Peptide text beside a SMILES is read from it. * marks the point of attachment. NH(4-amidinobenzyl) = N=C(N)c1ccc(CN*)cc1

How the values were obtained:
[1] = molecular target: T1, Proprotein convertase subtilisin/kexin type 6 (Homo sapiens, UniProt P29122); test: Inhibition of recombinant human PACE4 expressed in drosophila S2 cells using pyrGlu-Arg-Thr-Lys-Arg-7-amido-4-methylcoumarin as substrate after 60 mins by spectrofluorometry method; format: cell-based
T1 sequence (P29122 whole entry): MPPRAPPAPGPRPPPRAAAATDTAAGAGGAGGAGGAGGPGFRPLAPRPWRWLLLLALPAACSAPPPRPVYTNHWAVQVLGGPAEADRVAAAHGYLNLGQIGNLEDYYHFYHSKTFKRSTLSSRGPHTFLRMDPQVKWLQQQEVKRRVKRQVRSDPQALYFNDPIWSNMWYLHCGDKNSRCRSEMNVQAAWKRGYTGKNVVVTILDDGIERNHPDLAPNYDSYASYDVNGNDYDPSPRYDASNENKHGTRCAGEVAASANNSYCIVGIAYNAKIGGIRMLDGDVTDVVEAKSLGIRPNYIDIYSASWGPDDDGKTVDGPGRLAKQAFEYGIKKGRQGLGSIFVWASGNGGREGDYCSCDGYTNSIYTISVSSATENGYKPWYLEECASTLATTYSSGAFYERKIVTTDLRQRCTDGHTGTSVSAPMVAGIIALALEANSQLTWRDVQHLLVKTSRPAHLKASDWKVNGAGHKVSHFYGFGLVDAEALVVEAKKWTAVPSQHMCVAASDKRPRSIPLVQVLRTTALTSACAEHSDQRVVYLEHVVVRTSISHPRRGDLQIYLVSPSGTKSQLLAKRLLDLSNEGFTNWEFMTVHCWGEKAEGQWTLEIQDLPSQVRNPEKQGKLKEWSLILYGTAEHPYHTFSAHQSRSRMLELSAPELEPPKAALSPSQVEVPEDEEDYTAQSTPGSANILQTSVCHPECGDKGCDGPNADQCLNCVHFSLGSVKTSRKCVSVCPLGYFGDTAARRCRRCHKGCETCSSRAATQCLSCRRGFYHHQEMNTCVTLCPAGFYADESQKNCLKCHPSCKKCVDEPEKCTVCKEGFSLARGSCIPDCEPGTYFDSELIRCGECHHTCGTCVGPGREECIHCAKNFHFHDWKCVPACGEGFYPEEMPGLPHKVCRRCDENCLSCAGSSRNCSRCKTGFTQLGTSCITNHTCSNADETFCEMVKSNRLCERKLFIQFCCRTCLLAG
How it was run: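 Human recombinant purified PACE4 at 2 units/100 µL (20.18 nM), in 20 mM BisTris pH 6.5, 1 mM CaCl2, 1.8 mg/mL BSA. Substrate 100 µM, KM 4.035 µM. Inhibitor 1 nM to 10 µM; 60 min at 37°C. Fluorescence ex 370 / em 460 nm. Ki by Morrison tight-binding equation; three independent experiments, mean ± SD.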

[2] = molecular target: Furin (Homo sapiens, UniProt P09958); test: Inhibition of recombinant human furin expressed in drosophila S2 cells using pyrGlu-Arg-Thr-Lys-Arg-7-amido-4-methylcoumarin as substrate after 60 mins by spectrofluorometry method; format: cell-based
Chain of Furin (P09958 whole entry): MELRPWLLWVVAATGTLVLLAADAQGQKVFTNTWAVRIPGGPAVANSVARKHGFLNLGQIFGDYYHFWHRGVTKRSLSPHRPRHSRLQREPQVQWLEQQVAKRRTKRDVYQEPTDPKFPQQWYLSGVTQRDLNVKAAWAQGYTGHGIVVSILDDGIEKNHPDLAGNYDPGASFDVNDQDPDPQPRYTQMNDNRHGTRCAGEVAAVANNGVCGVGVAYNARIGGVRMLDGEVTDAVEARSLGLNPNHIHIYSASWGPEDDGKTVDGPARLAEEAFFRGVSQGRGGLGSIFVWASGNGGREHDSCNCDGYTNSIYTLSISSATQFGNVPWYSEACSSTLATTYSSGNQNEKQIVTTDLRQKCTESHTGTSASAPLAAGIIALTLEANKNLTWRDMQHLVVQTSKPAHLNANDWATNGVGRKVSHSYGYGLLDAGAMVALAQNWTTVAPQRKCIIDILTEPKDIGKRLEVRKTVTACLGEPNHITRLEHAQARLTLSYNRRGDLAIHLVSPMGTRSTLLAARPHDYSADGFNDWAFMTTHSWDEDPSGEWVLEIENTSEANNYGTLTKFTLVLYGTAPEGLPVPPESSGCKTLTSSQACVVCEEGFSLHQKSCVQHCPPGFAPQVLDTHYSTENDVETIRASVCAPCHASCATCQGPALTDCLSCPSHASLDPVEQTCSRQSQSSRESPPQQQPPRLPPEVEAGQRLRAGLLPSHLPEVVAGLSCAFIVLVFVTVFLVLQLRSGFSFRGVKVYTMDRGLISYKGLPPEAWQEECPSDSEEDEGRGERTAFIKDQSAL
How it was run: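 Human recombinant purified furin at 2 units/100 µL (0.54 nM), in 100 mM HEPES pH 7.5, 1 mM CaCl2, 1 mM β-mercaptoethanol, 1.8 mg/mL BSA. His-containing peptides run instead in 20 mM BisTris pH 6.5 with the same additives. Substrate 100 µM, KM 5.04 µM. Inhibitor 1 nM to 10 µM; 60 min at 37°C. Fluorescence ex 370 / em 460 nm. Ki by Morrison equation; triplicate experiments, mean ± SD.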

[3] = organism: Homo sapiens; test: Selectivity index, ratio of Ki for recombinant human furin expressed in drosophila S2 cells to Ki for recombinant human PACE4 expressed in drosophila S2 cells; format: cell-based
How it was run: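 Ratio Ki(furin)/Ki(PACE4). […] PACE4 buffer was BisTris pH 6.5; furin buffer was HEPES pH 7.5, or BisTris pH 6.5 for His peptides. Ki fitted by Morrison equation from three independent experiments.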

[4] = tested on: DU-145; test: Antiproliferative activity against human DU145 cells assessed as reduction in metabolic activity at 25 to 100 uM after 72 hrs by MTT assay; format: functional, cell-based
How it was run: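 First-pass MTT screen of each library peptide on DU145 cells (RPMI 1640, 5% FBS, 1500 cells/well, poly-L-lysine plates). Peptides added 24 h after seeding at 25, 50 and 100 µM in fresh serum medium for 72 h. MTT 1 mg/mL for 4 h; 2-propanol HCl solubilisation. Activity normalised to water vehicle. Mean ± SEM of at least two independent experiments.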

Row | Structure (SMILES) | Ki [1] [nM] | Ki [2] [nM] | Ratio Ki [3] | Activity [4]
1 | CC(=O)N[C@@H](CC(C)C)C(=O)N[C@@H](CC(C)C)C(=O)N[C@@H](CC(C)C)C(=O)N[C@@H](Cc1c[nH]c2ccccc12)C(=O)N[C@@H](CCCNC(=N)N)C(=O)N[C@H](C(=O)N[C@@H](CCCCN)C(=O)NCc1ccc(C(=N)N)cc1)C(C)C (Ac-LLLWRVK-{NH(4-amidinobenzyl)}) | 2.8 | 8 | 2.9 | inactive
2 | CSCC[C@H](NC(=O)[C@H](CC(C)C)NC(=O)[C@H](CC(C)C)NC(=O)[C@H](CC(C)C)NC(C)=O)C(=O)N[C@@H](CCCNC(=N)N)C(=O)N[C@H](C(=O)N[C@@H](CCCCN)C(=O)NCc1ccc(C(=N)N)cc1)C(C)C (Ac-LLLMRVK-{NH(4-amidinobenzyl)}) | 3.7 | 3.4 | 0.9 | inactive
3 | CC(=O)N[C@@H](CC(C)C)C(=O)N[C@@H](CC(C)C)C(=O)N[C@@H](Cc1c[nH]c2ccccc12)C(=O)N[C@@H](CC(C)C)C(=O)N[C@@H](CCCNC(=N)N)C(=O)N[C@H](C(=O)N[C@@H](CCCCN)C(=O)NCc1ccc(C(=N)N)cc1)C(C)C (Ac-LLWLRVK-{NH(4-amidinobenzyl)}) | 44 | 36 | 0.8 | inactive
4 | CC(=O)N[C@@H](CC(C)C)C(=O)N[C@@H](CC(C)C)C(=O)N[C@@H](CC(C)C)C(=O)N[C@@H](C)C(=O)N[C@@H](CCCNC(=N)N)C(=O)N[C@H](C(=O)N[C@@H](CCCCN)C(=O)NCc1ccc(C(=N)N)cc1)C(C)C (Ac-LLLARVK-{NH(4-amidinobenzyl)}) | 4 | 5 | 1.3 | inactive
5 | CC(=O)N[C@@H](CC(C)C)C(=O)N[C@@H](CC(C)C)C(=O)N[C@@H](CC(C)C)C(=O)N[C@@H](CO)C(=O)N[C@@H](CCCNC(=N)N)C(=O)N[C@H](C(=O)N[C@@H](CCCCN)C(=O)NCc1ccc(C(=N)N)cc1)C(C)C (Ac-LLLSRVK-{NH(4-amidinobenzyl)}) | 2 | 4 | 2 | inactive
6 | CC(=O)N[C@@H](CC(C)C)C(=O)N[C@@H](CC(C)C)C(=O)N[C@H](C(=O)N[C@@H](CC(C)C)C(=O)N[C@@H](CCCNC(=N)N)C(=O)N[C@H](C(=O)N[C@@H](CCCCN)C(=O)NCc1ccc(C(=N)N)cc1)C(C)C)[C@@H](C)O (Ac-LLTLRVK-{NH(4-amidinobenzyl)}) | 39 | 18 | 0.5 | inactive
7 | CC(=O)N[C@@H](CC(N)=O)C(=O)N[C@@H](CC(C)C)C(=O)N[C@@H](CC(C)C)C(=O)N[C@@H](CC(C)C)C(=O)N[C@@H](CCCNC(=N)N)C(=O)N[C@H](C(=O)N[C@@H](CCCCN)C(=O)NCc1ccc(C(=N)N)cc1)C(C)C (Ac-NLLLRVK-{NH(4-amidinobenzyl)}) | 6 | 3.1 | 0.5 | inactive
8 | CC(=O)N[C@@H](CC(C)C)C(=O)N[C@@H](CC(C)C)C(=O)N[C@@H](CO)C(=O)N[C@@H](CC(C)C)C(=O)N[C@@H](CCCNC(=N)N)C(=O)N[C@H](C(=O)N[C@@H](CCCCN)C(=O)NCc1ccc(C(=N)N)cc1)C(C)C (Ac-LLSLRVK-{NH(4-amidinobenzyl)}) | 36 | 15 | 0.4 | inactive
9 | CC(=O)N[C@@H](CC(C)C)C(=O)N[C@@H](CC(C)C)C(=O)N[C@@H](CC(C)C)C(=O)N[C@@H](Cc1ccc(O)cc1)C(=O)N[C@@H](CCCNC(=N)N)C(=O)N[C@H](C(=O)N[C@@H](CCCCN)C(=O)NCc1ccc(C(=N)N)cc1)C(C)C (Ac-LLLYRVK-{NH(4-amidinobenzyl)}) | 2 | 3.1 | 1.6 | inactive
10 | CC(=O)N[C@@H](CC(C)C)C(=O)N[C@@H](Cc1cnc[nH]1)C(=O)N[C@@H](CC(C)C)C(=O)N[C@@H](CC(C)C)C(=O)N[C@@H](CCCNC(=N)N)C(=O)N[C@H](C(=O)N[C@@H](CCCCN)C(=O)NCc1ccc(C(=N)N)cc1)C(C)C (Ac-LHLLRVK-{NH(4-amidinobenzyl)}) | 3 | 4.7 | 1.6 | inactive
11 | CC(=O)N[C@@H](CC(C)C)C(=O)N[C@@H](CC(C)C)C(=O)N[C@H](C(=O)N[C@@H](CC(C)C)C(=O)N[C@@H](CCCNC(=N)N)C(=O)N[C@H](C(=O)N[C@@H](CCCCN)C(=O)NCc1ccc(C(=N)N)cc1)C(C)C)C(C)C (Ac-LLVLRVK-{NH(4-amidinobenzyl)}) | 4 | 3 | 0.8 | inactive

The next lines start with results.

Row | Ki [1] [nM] | Ki [2] [nM] | Structure (SMILES) | Ratio Ki [3] | Activity [4]
12 | 1.5 | 3 | CC(=O)N[C@@H](C)C(=O)N[C@@H](CC(C)C)C(=O)N[C@@H](CC(C)C)C(=O)N[C@@H](CC(C)C)C(=O)N[C@@H](CCCNC(=N)N)C(=O)N[C@H](C(=O)N[C@@H](CCCCN)C(=O)NCc1ccc(C(=N)N)cc1)C(C)C (Ac-ALLLRVK-{NH(4-amidinobenzyl)}) | 2 | inactive
13 | 2 | 3 | CC(=O)N[C@@H](CC(C)C)C(=O)NCC(=O)N[C@@H](CC(C)C)C(=O)N[C@@H](CC(C)C)C(=O)N[C@@H](CCCNC(=N)N)C(=O)N[C@H](C(=O)N[C@@H](CCCCN)C(=O)NCc1ccc(C(=N)N)cc1)C(C)C (Ac-LGLLRVK-{NH(4-amidinobenzyl)}) | 1.5 | inactive
14 | 1 | 1.5 | CC(=O)N[C@@H](CC(C)C)C(=O)N1CCC[C@H]1C(=O)N[C@@H](CC(C)C)C(=O)N[C@@H](CC(C)C)C(=O)N[C@@H](CCCNC(=N)N)C(=O)N[C@H](C(=O)N[C@@H](CCCCN)C(=O)NCc1ccc(C(=N)N)cc1)C(C)C (Ac-LPLLRVK-{NH(4-amidinobenzyl)}) | 1.5 | inactive
15 | 0.2 | 0.7 | CC(=O)N[C@@H](CC(C)C)C(=O)N[C@@H](CC(C)C)C(=O)N[C@@H](CC(C)C)C(=O)N[C@@H](CCCNC(=N)N)C(=O)N[C@@H](CCCNC(=N)N)C(=O)N[C@H](C(=O)N[C@@H](CCCCN)C(=O)NCc1ccc(C(=N)N)cc1)C(C)C (Ac-LLLRRVK-{NH(4-amidinobenzyl)}) | 3.5 | inactive
16 | 0.3 | 0.4 | CC(=O)N[C@@H](CCCCN)C(=O)N[C@@H](CC(C)C)C(=O)N[C@@H](CC(C)C)C(=O)N[C@@H](CC(C)C)C(=O)N[C@@H](CCCNC(=N)N)C(=O)N[C@H](C(=O)N[C@@H](CCCCN)C(=O)NCc1ccc(C(=N)N)cc1)C(C)C (Ac-KLLLRVK-{NH(4-amidinobenzyl)}) | 1.3 | inactive
17 | 0.4 | 0.5 | CC(=O)N[C@@H](CC(C)C)C(=O)N[C@@H](CCCNC(=N)N)C(=O)N[C@@H](CC(C)C)C(=O)N[C@@H](CC(C)C)C(=O)N[C@@H](CCCNC(=N)N)C(=O)N[C@H](C(=O)N[C@@H](CCCCN)C(=O)NCc1ccc(C(=N)N)cc1)C(C)C (Ac-LRLLRVK-{NH(4-amidinobenzyl)}) | 1.3 | inactive
